Source: ChEMBL document CHEMBL2331353, “Synthesis and biological evaluation of some novel resveratrol amide derivatives as potential anti-tumor agents” (Eur J Med Chem, 2013)

Legend:
[1] = target: T1, Prostaglandin G/H synthase 2 (Homo sapiens, UniProt P35354); assay: Inhibition of COX-2 (unknown origin) by chemiluminescence assay
T1 sequence (P35354 whole entry): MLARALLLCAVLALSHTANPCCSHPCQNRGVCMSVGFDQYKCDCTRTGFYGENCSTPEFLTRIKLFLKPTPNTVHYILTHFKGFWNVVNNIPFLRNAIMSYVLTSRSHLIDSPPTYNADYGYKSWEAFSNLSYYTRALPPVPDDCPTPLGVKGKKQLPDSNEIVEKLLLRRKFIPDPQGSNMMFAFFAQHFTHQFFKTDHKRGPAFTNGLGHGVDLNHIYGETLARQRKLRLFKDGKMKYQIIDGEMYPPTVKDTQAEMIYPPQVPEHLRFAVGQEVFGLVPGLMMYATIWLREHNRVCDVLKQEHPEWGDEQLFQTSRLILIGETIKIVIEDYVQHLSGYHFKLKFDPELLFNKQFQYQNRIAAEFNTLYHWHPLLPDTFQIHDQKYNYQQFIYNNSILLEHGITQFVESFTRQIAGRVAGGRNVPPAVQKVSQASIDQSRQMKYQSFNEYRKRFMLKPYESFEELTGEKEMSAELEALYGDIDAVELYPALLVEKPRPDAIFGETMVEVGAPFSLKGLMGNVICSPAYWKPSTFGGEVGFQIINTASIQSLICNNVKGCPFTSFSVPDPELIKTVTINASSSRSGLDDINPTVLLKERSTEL

MCF7 = assay: Antitumor activity against human MCF7 cells assessed as inhibition of cell proliferation after 48 hrs by MTT assay; type: functional, cell-based; settings: MCF7, 48 h
How it was run: (§1)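 Cells grown to log phase in RPMI 1640 with 10% FBS, seeded at 2×10^4 cells/mL and preincubated 24 h at 37 °C, 5% CO2. Compounds at preset concentrations added (6 wells), celecoxib as positive reference, 48 h exposure. MTT (2.5 mg/mL in PBS) for 4 h, then SDS/isobutanol/HCl extraction overnight at 37 °C. OD read at 570 nm. Triplicate wells per concentration, at least three independent runs.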

[2] = target: T2, Prostaglandin G/H synthase 2 (Mus musculus, UniProt Q05769); assay: Inhibition of COX-2 in mouse RAW264.7 cells assessed as decrease in LPS-induced PGE2 production; type: cell-based
T2 sequence (Q05769 whole entry): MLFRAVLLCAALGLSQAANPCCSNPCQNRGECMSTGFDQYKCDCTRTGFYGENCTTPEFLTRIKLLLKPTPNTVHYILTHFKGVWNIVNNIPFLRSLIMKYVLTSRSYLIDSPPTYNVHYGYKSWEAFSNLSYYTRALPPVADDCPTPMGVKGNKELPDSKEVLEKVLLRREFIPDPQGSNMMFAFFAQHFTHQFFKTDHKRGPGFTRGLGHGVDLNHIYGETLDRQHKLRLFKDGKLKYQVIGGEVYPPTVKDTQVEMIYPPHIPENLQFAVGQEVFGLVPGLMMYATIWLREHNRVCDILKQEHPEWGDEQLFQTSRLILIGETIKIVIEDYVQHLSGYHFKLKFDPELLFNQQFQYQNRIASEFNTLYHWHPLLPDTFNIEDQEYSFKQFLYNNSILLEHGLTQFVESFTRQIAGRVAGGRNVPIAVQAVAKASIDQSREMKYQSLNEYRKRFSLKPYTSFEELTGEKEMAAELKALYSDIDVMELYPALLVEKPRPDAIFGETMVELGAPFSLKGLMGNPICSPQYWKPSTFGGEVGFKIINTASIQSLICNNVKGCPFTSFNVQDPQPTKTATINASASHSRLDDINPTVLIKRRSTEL

A549 = assay: Antitumor activity against human A549 cells assessed as inhibition of cell proliferation after 48 hrs by MTT assay; type: functional, cell-based; settings: A549, 48 h; how it was run: as §1
B16-F10 = assay: Antitumor activity against mouse B16F10 cells assessed as inhibition of cell proliferation after 48 hrs by MTT assay; type: functional, cell-based; settings: B16-F10, 48 h; how it was run: as §1
[3] = target: Prostaglandin G/H synthase 1 (Homo sapiens, UniProt P23219); assay: Inhibition of COX-1 (unknown origin) by chemiluminescence assay
Prostaglandin G/H synthase 1, sequence (P23219 whole entry): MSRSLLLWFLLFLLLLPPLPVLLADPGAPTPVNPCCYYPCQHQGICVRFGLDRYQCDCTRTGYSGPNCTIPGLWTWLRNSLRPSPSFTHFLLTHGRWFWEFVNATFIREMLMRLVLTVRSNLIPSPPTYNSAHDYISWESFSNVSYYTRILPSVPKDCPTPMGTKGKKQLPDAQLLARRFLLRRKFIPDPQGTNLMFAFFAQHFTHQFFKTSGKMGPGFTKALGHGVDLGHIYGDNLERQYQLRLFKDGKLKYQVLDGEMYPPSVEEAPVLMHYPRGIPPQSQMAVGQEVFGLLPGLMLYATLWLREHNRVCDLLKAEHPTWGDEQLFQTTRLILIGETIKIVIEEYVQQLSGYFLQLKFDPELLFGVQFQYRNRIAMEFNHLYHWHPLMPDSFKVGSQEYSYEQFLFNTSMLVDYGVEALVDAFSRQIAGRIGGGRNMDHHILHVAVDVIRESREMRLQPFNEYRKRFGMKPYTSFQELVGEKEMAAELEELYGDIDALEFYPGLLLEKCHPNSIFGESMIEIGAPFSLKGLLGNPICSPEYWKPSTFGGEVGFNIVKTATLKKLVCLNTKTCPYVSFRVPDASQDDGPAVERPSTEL

Row | IC50 [1] [µM] | IC50 (MCF7) [µM] | IC50 [2] [µM] | IC50 (A549) [µM] | IC50 (B16-F10) [µM] | IC50 [3] [µM] | SMILES
1 | 9.08 | 4.56 | 5.08 | 6.93 | 8.28 | > 50 | C#CCNC(=O)/C=C/c1c(/C=C/c2ccc(OC)cc2)cc(OC)cc1OC
2 | 1.27 | 1.98 | 0.39 | 1.98 | 2.78 | 38.4 | COc1ccc(/C=C/c2cc(OC)cc(OC)c2/C=C/C(=O)NCCCCl)cc1
3 | 1.45 | 4.95 | 0.46 | 2.08 | 4.69 | 40.6 | COc1ccc(/C=C/c2cc(OC)cc(OC)c2/C=C/C(=O)N2CCC(Cl)CC2)cc1
4 | 10.3 | 5.24 | 6.27 | 5.6 | 7.38 | > 50 | CCC1CCCCN1C(=O)/C=C/c1c(/C=C/c2ccc(OC)cc2)cc(OC)cc1OC (centres undefined)
5 | 6.69 | 4.35 | 2.44 | 5.77 | 7.66 | > 50 | COc1ccc(/C=C/c2cc(OC)cc(OC)c2/C=C/C(=O)N2CCCCC2C)cc1 (centres undefined)
6 |  |  |  | 15.6 |  |  | Cc1ccc(-c2cc(C(F)(F)F)nn2-c2ccc(S(N)(=O)=O)cc2)cc1 [CELECOXIB]
7 | 6.84 | 2.39 | 2.56 | 3.35 | 4.85 | > 50 | COc1ccc(/C=C/c2cc(OC)cc(OC)c2/C=C/C(=O)N(CC(C)C)CC(C)C)cc1
8 | 16.4 | 6.13 | 7.19 | 7.49 | 9.27 | > 50 | CCCCCN(CCCCC)C(=O)/C=C/c1c(/C=C/c2ccc(OC)cc2)cc(OC)cc1OC
9 | 1.88 | 3.31 | 0.85 | 2.32 | 3.08 | > 50 | COc1ccc(/C=C/c2cc(OC)cc(OC)c2/C=C/C(=O)N2CCOCC2)cc1
10 | 13 | 3.94 | 7.05 | 8.81 | 10.2 | > 50 | COc1ccc(/C=C/c2cc(OC)cc(OC)c2/C=C/C(=O)NC2CC2)cc1
11 | 7.09 | 11.9 | 3.16 | 5.82 | 8.25 | > 50 | COc1ccc(/C=C/c2cc(OC)cc(OC)c2/C=C/C(=O)N2CCCC(C)C2)cc1 (centres undefined)
12 | 20.1 | 4.28 | 13.8 | 8.66 | 8.06 | > 50 | CCCCCCCCNC(=O)/C=C/c1c(/C=C/c2ccc(OC)cc2)cc(OC)cc1OC
13 | 10.1 | 3.99 | 4.12 | 6.16 | 9.03 | > 50 | CCCCN(CCCC)C(=O)/C=C/c1c(/C=C/c2ccc(OC)cc2)cc(OC)cc1OC
14 | 8.01 | 2.76 | 3.18 | 5.4 | 8.1 | 45.2 | COc1ccc(/C=C/c2cc(OC)cc(OC)c2/C=C/C(=O)N2CCSCC2)cc1
15 | 8.87 | 4.2 | 3.76 | 6.35 | 9.28 | > 50 | COc1ccc(/C=C/c2cc(OC)cc(OC)c2/C=C/C(=O)N2CCCC2)cc1
16 | 23.2 | 6.05 | 15.3 | 10.6 | 9.75 | > 50 | COc1ccc(/C=C/c2cc(OC)cc(OC)c2/C=C/C(=O)N2CCCCC2)cc1
17 | 1.98 | 1.57 | 0.58 | 2.27 | 3.26 | 45.1 | COc1ccc(/C=C/c2cc(OC)cc(OC)c2/C=C/C(=O)N2CC(C)CC(C)C2)cc1 (centres undefined)

Row | IC50 [1] [µM] | IC50 (MCF7) [µM] | IC50 [2] [µM] | IC50 (A549) [µM] | IC50 (B16-F10) [µM] | IC50 [3] [µM] | SMILES
18 | 5.09 | 2.63 | 1.98 | 3.61 | 5.48 | > 50 | COc1ccc(/C=C/c2cc(OC)cc(OC)c2/C=C/C(=O)NC2CCCCC2)cc1
19 | 2.01 | 2.56 | 0.72 | 2.36 | 4.02 | 40.4 | COc1ccc(/C=C/c2cc(OC)cc(OC)c2/C=C/C(=O)NC(C)C)cc1
20 | 5.78 | 2.29 | 1.62 | 4.51 | 5.67 | 39.1 | COc1ccc(/C=C/c2cc(OC)cc(OC)c2/C=C/C(=O)N2CCN(C)CC2)cc1
21 | 8.57 | 4.23 | 3.55 | 6.69 | 9.18 | > 50 | COc1ccc(/C=C/c2cc(OC)cc(OC)c2/C=C/C(=O)N2CCC(c3ccccc3)CC2)cc1
22 | 6.89 | 6.1 | 3.01 | 5.46 | 6.78 | > 50 | COc1ccc(/C=C/c2cc(OC)cc(OC)c2/C=C/C(=O)O)cc1
23 | 10.3 | 6.45 | 8.09 | 7.2 | 7.76 | > 50 | COc1ccc(/C=C/c2cc(OC)cc(OC)c2/C=C/C(=O)N2CCC(C)CC2)cc1
24 | 12.4 | 7.06 | 7.06 | 7.86 | 6.99 | 35.4 | CCNC(=O)/C=C/c1c(/C=C/c2ccc(OC)cc2)cc(OC)cc1OC
25 | 4.56 | 3.43 | 2.09 | 3.95 | 4.38 | > 50 | CCC(C)NC(=O)/C=C/c1c(/C=C/c2ccc(OC)cc2)cc(OC)cc1OC (centres undefined)
26 | 8.06 | 2 | 3.88 | 5.58 | 5.98 | 45.9 | CCCN(CCC)C(=O)/C=C/c1c(/C=C/c2ccc(OC)cc2)cc(OC)cc1OC
27 | 4.67 | 6.55 | 2.15 | 3.35 | 3.98 | > 50 | CCN(CC)C(=O)/C=C/c1c(/C=C/c2ccc(OC)cc2)cc(OC)cc1OC
28 | 6.66 | 7.01 | 2.1 | 5.14 | 8.15 | > 50 | COc1ccc(/C=C/c2cc(OC)cc(OC)c2/C=C/C(=O)Nc2cc(OC)c(OC)c(OC)c2)cc1
29 | 8.01 | 3.22 | 3.28 | 5.89 | 8.18 | 35 | C=CCN(CC=C)C(=O)/C=C/c1c(/C=C/c2ccc(OC)cc2)cc(OC)cc1OC
30 | 8.92 | 4.15 | 3.68 | 4.22 | 6.83 | > 50 | COc1ccc(/C=C/c2cc(OC)cc(OC)c2/C=C/C(=O)NCCCN2CCOCC2)cc1
31 | 15.1 | 5.29 | 6.12 | 10.4 | 12.7 | > 50 | COc1ccc(/C=C/c2cc(OC)cc(OC)c2/C=C/C(=O)NCC(C)C)cc1
32 | 9.08 | 4.03 | 3.1 | 5.34 | 8.02 | > 50 | CCCCCCN(CCCCCC)C(=O)/C=C/c1c(/C=C/c2ccc(OC)cc2)cc(OC)cc1OC
33 | 11.1 | 13.6 | 5.29 | 8.67 | 7.98 | > 50 | COc1ccc(/C=C/c2cc(OC)cc(OC)c2/C=C/C(=O)NC(C)(C)C)cc1
34 | 1.36 | 2.3 | 0.45 | 2 | 3.45 | 32.3 | COc1ccc(/C=C/c2cc(OC)cc(OC)c2/C=C/C(=O)NCCCl)cc1
